# Screening results from PubChem BioAssay.
# Only some compounds are listed: those with a hit (about 1.9% of all), similar ones and a draw of the others.
# MBD2 DNA inh: inhibitors of human MBD2 binding to methylated oligonucleotide; inhibition, % at 4.4 µM; 0.31% of 370,000 active; TR-FRET; AID 686964; in the data active means inhibition above about 13%
# TDP2 inh: blocks human TDP2 phosphodiesterase activity. AID 720702. recombinant TDP2, T5PNP hydrolysis, p-nitrophenol absorbance 415 nm. inhibition, % at 12.8 µM. O95551. 0.34% of 370,000 active;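 active means inhibition above the mean of all tested compounds plus 3 SD, set per campaign, cut at about 25% in these data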;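 further: 0% = DMSO with enzyme and 100% = buffer with substrate but no TDP2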
#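 Incubation: 2 h at 37 °C; Test system: recombinant human TDP2; Quantity: enzyme 120 nM; Read-out basis: percent inhibition; Medium: 50 mM Tris-HCl pH 7.5 with Mg2+, KCl, DTT, BSA; Repeats: single replicate; Compound: 12.8 µM single point, 1% DMSO; Signal: epi absorbance; Reagent: 5 mM T5PNP chromogenic substrate; Benchmarks: no-enzyme high, DMSO-plus-enzyme low.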
# DDE Tn7 FP inh: DD(E)-Tn7 binding inhibition, primary FP screen. inhibition, % at 8.3 µM. FP displacement of FITC-Tn7 peptide from fibrin DD(E); 0% = median of compound wells per plate. AID 720508. 0.13% of 370,000 active;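 active means inhibition above the mean of compounds falling within the control limits plus 3 SD of them, cut at about 14% in these data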;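 further: 0% = plate median of compound wells and 100% = 10 µM Aha-Tn7 peptide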
#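 Measure: % inhibition scaled between sample-field median and high-control FP; Test system: human fibrin DD(E); Quantity: 2 µM final DD(E) protein; Doses: one dose, 8.3 µM nominal; Schedule: compound with protein 10 min, then 3 h after probe, room temperature; Detection: fluorescence polarization; Medium: Tris buffer with calcium and detergent, pH 7.8.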
# DDE Tn6 FP inh: disrupts Tn6 cyclic peptide binding to fibrin D-Dimer-E complex | P02675 | Fibrin DD(E) TRITC-Tn6 fluorescence polarization displacement | inhibition, % at 8.3 µM | 0.21% of 370,000 active;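 active means inhibition above a per-campaign cutoff: mean of compounds within control limits plus 3 SD, cut at about 15% in these data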;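 further: 0% = median of all compound wells on the plate and 100% = blocking peptide control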
# LEDGF integ inh: blocks HIV-1 LEDGF/p75-dependent DNA integration. TR-FRET IN-LEDGF/p75 DNA integration, Eu/Cy5. inhibition, % at 3.7 µM. 0.64% of 370,000 active;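 active means inhibition above the screen-wide mean plus 3 SD, cut at about 13% in these data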;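 further: signal is the Cy5 over europium emission ratio at 671 and 618 nm; 0% = plate median of compound wells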
# UHRF1 MBD2 ctr: UHRF1 methyl-DNA binding inhibition | Q96T88 | UHRF1 binding to methylated oligo, TR-FRET | inhibition, % at 4.4 µM | 0.75% of 370,000 active | AID 687016; in the data active means inhibition above about 21%;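 further: UHRF1 SRA domain binding a hemimethylated CpG hairpin DNA probe; 0% = median of test compound wells and 100% = reference inhibitor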
# Target sequence (Q96T88 whole entry, looked up, the tested form may be a part): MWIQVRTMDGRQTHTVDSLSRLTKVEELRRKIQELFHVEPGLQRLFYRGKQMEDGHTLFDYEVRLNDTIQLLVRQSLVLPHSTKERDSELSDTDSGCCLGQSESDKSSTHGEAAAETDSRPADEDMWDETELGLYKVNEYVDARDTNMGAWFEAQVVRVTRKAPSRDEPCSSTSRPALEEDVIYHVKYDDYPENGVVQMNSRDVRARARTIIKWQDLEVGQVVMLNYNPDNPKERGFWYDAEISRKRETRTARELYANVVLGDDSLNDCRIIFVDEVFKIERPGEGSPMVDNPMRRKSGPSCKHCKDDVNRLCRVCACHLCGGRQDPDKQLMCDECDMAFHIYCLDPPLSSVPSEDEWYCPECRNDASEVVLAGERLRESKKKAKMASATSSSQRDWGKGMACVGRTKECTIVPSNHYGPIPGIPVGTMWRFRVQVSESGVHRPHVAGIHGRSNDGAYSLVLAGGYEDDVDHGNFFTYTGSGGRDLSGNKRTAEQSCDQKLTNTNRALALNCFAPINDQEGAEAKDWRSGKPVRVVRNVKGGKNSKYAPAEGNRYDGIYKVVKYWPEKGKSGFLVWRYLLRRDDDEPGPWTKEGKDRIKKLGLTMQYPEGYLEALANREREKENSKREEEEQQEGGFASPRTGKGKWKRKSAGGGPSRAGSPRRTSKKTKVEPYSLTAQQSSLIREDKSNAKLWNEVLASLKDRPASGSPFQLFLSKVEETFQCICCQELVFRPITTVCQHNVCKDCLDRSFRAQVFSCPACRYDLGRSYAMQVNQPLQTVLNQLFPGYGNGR
# Tn6 DDE ctr: counter-screen hit for Tn6 peptide-fibrin DD(E) binding disruption. shares compounds with DDE Tn6 FP inh. TRITC-Tn6 fluorescence polarization displacement; 0% = median of compound wells, not DMSO. inhibition, % at 8.3 µM. 2% of 680 active. AID 720621;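 active means inhibition above the mean of test compounds lying between the control limits plus 3 SD of those, cut at about 14% in these data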;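 further: 0% = median of compound wells and 100% = wells with Aha-Tn7 blocking peptide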
# DDE Tn6 confirm: DD(E)-Tn6 binding inhibition, FP confirmation | FP displacement of TRITC-Tn6 peptide from DD(E); 0% = per-plate median of test wells | shares compounds with DDE Tn6 FP inh | AID 720631 | inhibition, % at 8.3 µM | 10% of 680 active;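 active means inhibition above the mean of compounds lying within the control limits plus 3 SD, cut at about 16% in these data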;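 further: 100% = high control wells holding a competing inhibitor peptide at 10 µM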
# * marks the source's active call; other numbers are inactive results; · = not tested or not shown.
SMILES,MBD2 DNA inh,TDP2 inh,DDE Tn7 FP inh,DDE Tn6 FP inh,LEDGF integ inh,UHRF1 MBD2 ctr,Tn6 DDE ctr,DDE Tn6 confirm
COc1ccc(NC(=O)C(c2cc3c(cc2[N+](=O)[O-])OCO3)N(C)C)cc1 (centres undefined),-6.0,4.3,-8.6,15.2*,2.0,-3.7,-3.0,-6.2
Cn1c(=O)c2c(ncn2CC(=O)O)n(C)c1=O,-6.5,-16.6,6.0,3.4,-0.6,0.5,·,·
O=C(C(=O)N1CCN(C(=O)C2CCC2)CC1)c1cccc(C(F)(F)F)c1,4.9,3.7,-5.7,6.3,4.3,9.1,·,·
Cc1ccc(NC(=O)C(OC(=O)c2ccc(NC(N)=O)cc2)c2ccccc2)cc1Cl (centres undefined),-2.1,-9.2,0.1,33.6*,-2.3,2.0,1.2,-1.1
COC(=O)[C@H](C(C)C)N(Cc1ccccc1)S(=O)(=O)CCN1CCCC1,5.3,-10.9,-6.5,5.1,5.5,-1.1,·,·
O=C(COC(=O)c1ccccc1Cc1ccccc1)Nc1ccc(SC(F)F)cc1,7.8,3.0,-4.5,15.6*,0.6,3.5,-1.2,-20.5
COc1ccc(C(=O)c2[nH]c(N)c(C(=O)c3c[nH]c4ccccc34)c2-c2ccc(F)c(OC)c2)cc1,1.1,9.5,8.2,-3.5,-3.1,-3.0,·,·
Cc1ccc(C(=O)N2CCCC(C(F)(F)F)C2)cc1S(=O)(=O)N1CCCCC1 (centres undefined),-1.1,-7.3,-4.0,16.3*,3.2,0.1,1.5,-8.4
CN1C(=O)NC(c2ccccc2[N+](=O)[O-])C2=C1CCCC2=O (centres undefined),-8.1,11.0,5.4,44.7*,-3.3,-21.9,-5.9,20.5*
Cc1cc(NC(=O)C2CCCCC2)ncc1NC(=O)c1ccccn1,-1.5,-8.9,-9.4,0.6,-1.7,-0.9,·,·
CSCCC1NC(=O)N(CC(=O)Nc2c(Cl)cc(Cl)cc2Cl)C1=O (centres undefined),0.0,0.3,3.1,-5.5,0.5,3.0,·,·
O=C(COC(=O)c1ccc(S(=O)(=O)N2CCOCC2)cc1)NCc1ccccc1,-1.8,10.4,0.1,-7.2,2.2,-1.6,·,·
CC1CCC(NC(=O)C2CCC(CNc3c(N4CCCCC4)c(=O)c3=O)CC2)CC1 (centres undefined),-3.2,-5.1,1.9,16.6*,-3.8,-1.8,3.6,-7.5
CCOC(=O)c1ccccc1NS(=O)(=O)c1ccc(OCC)cc1,3.6,0.2,4.5,13.1,-3.4,0.2,·,·
COc1ccc(-n2nc(C(=O)NCC(=O)NCC3CCCO3)c3ccccc3c2=O)c(OC)c1 (centres undefined),-3.4,-3.1,-2.9,-2.9,4.4,1.5,·,·
NS(=O)(=O)c1ccc(NC(=O)CSc2nc3ccccc3c(=O)n2-c2ccc(Br)cc2)cc1,-4.2,-10.2,-3.3,26.5*,-0.9,-0.6,1.1,7.7
Cc1ccc(NC(=O)C(OC(=O)c2ccccc2Cl)c2ccccc2)cc1Cl (centres undefined),3.0,-8.9,-8.4,-0.7,1.9,4.1,·,·
CC(=O)Nc1sc2c(c1-c1nc3ccccc3s1)CCOC2,-0.9,10.3,-1.2,15.7*,-3.2,-13.6,11.3,7.1
C=CC[C@@H]1NN2C(=O)[C@@H](CCCC)[C@@H]3c4ccccc4C=NN3[C@@H]2c2ccccc21,-1.3,1.1,1.0,5.6,-1.6,-0.4,·,·
O=C(OC12CCCN(C1)/C(=C/c1ccncc1)C2)c1ccc(F)cc1 (centres undefined),1.7,-0.3,-7.8,4.2,4.6,-0.1,·,·
Cc1ccc(NC(=O)C(C)OC(=O)CCNS(=O)(=O)c2ccc(C)cc2)cc1 (centres undefined),-3.3,-2.3,5.2,-4.9,-1.8,-1.2,·,·
CC(=O)c1cccc(NC(=O)COC(=O)c2n[nH]c3ccccc23)c1,3.8,-2.8,-3.3,15.7*,2.0,0.9,6.3,-3.6
C[C@H]1[C@H](c2ccccc2)Oc2cccc(NCCc3ccccc3)c2S(=O)(=O)N1Cc1ccc(F)cc1,1.0,-4.6,-3.2,-1.3,2.4,-1.5,·,·
Cc1cccc(-c2nnc(SCC(=O)Nc3cccc4ccccc34)n2Cc2ccco2)c1,-4.8,-1.4,5.1,3.6,1.6,-2.5,·,·
C[C@@H]1CN([C@@H](C)CO)C(=O)CCCn2cc(nn2)CO[C@H]1CN(C)C(=O)Nc1ccccc1F,0.1,-1.5,1.4,-3.8,-2.2,0.4,·,·
SMILES,MBD2 DNA inh,TDP2 inh,DDE Tn7 FP inh,DDE Tn6 FP inh,LEDGF integ inh,UHRF1 MBD2 ctr,Tn6 DDE ctr,DDE Tn6 confirm
Cc1csc(SCC(=O)NCc2cccc(Cl)c2)n1,-1.4,6.1,1.2,16.6*,2.8,-2.5,0.7,1.2
Cn1c(SCC(=O)Nc2nc3c(s2)CCCC3)nnc1-c1ccccc1,-4.6,-5.2,9.1,-10.7,-5.0,-2.7,·,·
O=C(Cc1cccs1)Nc1cccc(-c2nc3cc4ccccc4cc3[nH]2)c1,1.8,-11.4,-13.9,143.7*,1.5,1.3,4.2,34.0*
COC(=O)c1cc(-c2ccc(F)c(Cl)c2)c(=O)n2c1CCC2,-6.0,-4.9,-5.1,6.2,8.2,-0.4,·,·
COC(=O)[C@]12C[C@H](CC(=O)NCc3ccc(OC)c(OC)c3)C(=O)N(Cc3ccccc3)C1=C[C@H](COCc1ccccc1)O[C@@H]2C,-2.9,-7.3,3.1,2.2,-3.1,0.0,·,·
O=C(Cn1nnc(-c2ccccc2F)n1)Nc1ccc(F)cc1F,-4.6,-5.3,2.6,15.6*,0.5,-4.0,-3.3,-3.8
CC1(C)c2ccccc2N2CCC(=O)NC21/C=C/c1ccco1 (centres undefined),1.5,6.5,4.6,17.2*,2.8,-1.1,-7.0,-9.5
Cc1ccc(OCCCCN2CCCCC2)cc1,-5.9,-11.0,6.2,3.2,-0.5,-2.2,·,·
C[C@@H]1ON(C)[C@H]2C[C@H]3c4[nH]c5c(-c6ccccc6F)cccc5c4CCN3C(=O)[C@@H]12,-3.1,3.9,-3.2,1.8,-2.9,-0.6,·,·
CC1(C)CC(=O)C2=C(C1)N1C(=C(C#N)C2c2ccccc2Cl)N=C(N)c2ccccc21 (centres undefined),2.0,-10.8,-6.1,17.0*,4.3,0.1,2.2,-0.5
CN1/C(=C\C=C2/SC(=S)NC2=O)C(C)(C)c2ccccc21,-16.8,1.5,-107.1,70.2*,-1.0,-21.1,-94.8,57.4*
CCCCn1c(N)c(N(CCOC)C(=O)c2ccc(Br)o2)c(=O)[nH]c1=O,3.2,-6.0,7.5,4.3,-4.7,0.8,·,·
Cc1cc(C)cc(NC(=O)N2CCNC(=O)C2CC(=O)Nc2cc(Cl)ccc2Cl)c1 (centres undefined),0.8,5.4,5.8,15.8*,2.6,-0.7,8.1,-1.3
COc1cccc(CNC(=O)[C@H]2CCCN2C(=O)C2CCCN2C(=O)c2ccc(OC)c(F)c2)c1 (some centres undefined),3.1,-4.9,-5.9,-2.3,0.7,3.7,·,·
Cc1c(Cc2ccccc2)c(=O)oc2c(C)c(OCC(=O)Nc3ccc(C#N)cc3)ccc12,5.0,-8.7,0.9,5.7,-2.2,1.5,·,·
